Only some compounds are listed: those with a hit (about 2.3% of all), similar ones and a draw of the others.
TRPC6 activator: activators of mouse TRPC6 channel; HEK293-TRPC6 membrane potential dye fluorescence; hits give high values; B-score at 10 µM; 0.13% of 310,000 active;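 active = B-score of the integrated fluorescence ratio above library mean plus 3 SD, and starting fluorescence ratio within library mean plus 5 SD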;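 also: higher score means more depolarization so channel activation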
TRPC6 inhibitor: mouse TRPC6 channel inhibition | HEK293-TRPC6, membrane potential dye, ACh-evoked depolarization; hits give low values | B-score at 10 µM | 1.1% of 310,000 active | AID 2553;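 active = B-score under library mean minus 3 SD, initial fluorescence not abnormally high, positive integrated signal ratio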;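 also: B-score derived from integrated fluorescence ratio over the kinetic read; more negative B-score means stronger inhibition of depolarization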
DNA FID counter: displaces DNA intercalator in HCV helicase counter-screen | 0.17% of 290,000 active | inhibition, % at 7.9 µM | AID 1845 | DNA fluorescent intercalator displacement, fluorescence; in the data active = inhibition above about 37%;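 also: 0% = vehicle and 100% = reference compound; higher means more ethidium bromide displaced from hairpin DNA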
TRPC4 block: blocks the mouse TRPC4 cation channel. HEK293 TRPC4beta/mu-opioid, DAMGO-evoked Fluo4 calcium flux; hits give low values. B-score at 10 µM. 0.39% of 300,000 active. AID 2247;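 active = B-score over 3 SD under the library average, no early fluorescence shift, positive overall ratio signal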
Target sequence (Q9QUQ5 whole entry, looked up): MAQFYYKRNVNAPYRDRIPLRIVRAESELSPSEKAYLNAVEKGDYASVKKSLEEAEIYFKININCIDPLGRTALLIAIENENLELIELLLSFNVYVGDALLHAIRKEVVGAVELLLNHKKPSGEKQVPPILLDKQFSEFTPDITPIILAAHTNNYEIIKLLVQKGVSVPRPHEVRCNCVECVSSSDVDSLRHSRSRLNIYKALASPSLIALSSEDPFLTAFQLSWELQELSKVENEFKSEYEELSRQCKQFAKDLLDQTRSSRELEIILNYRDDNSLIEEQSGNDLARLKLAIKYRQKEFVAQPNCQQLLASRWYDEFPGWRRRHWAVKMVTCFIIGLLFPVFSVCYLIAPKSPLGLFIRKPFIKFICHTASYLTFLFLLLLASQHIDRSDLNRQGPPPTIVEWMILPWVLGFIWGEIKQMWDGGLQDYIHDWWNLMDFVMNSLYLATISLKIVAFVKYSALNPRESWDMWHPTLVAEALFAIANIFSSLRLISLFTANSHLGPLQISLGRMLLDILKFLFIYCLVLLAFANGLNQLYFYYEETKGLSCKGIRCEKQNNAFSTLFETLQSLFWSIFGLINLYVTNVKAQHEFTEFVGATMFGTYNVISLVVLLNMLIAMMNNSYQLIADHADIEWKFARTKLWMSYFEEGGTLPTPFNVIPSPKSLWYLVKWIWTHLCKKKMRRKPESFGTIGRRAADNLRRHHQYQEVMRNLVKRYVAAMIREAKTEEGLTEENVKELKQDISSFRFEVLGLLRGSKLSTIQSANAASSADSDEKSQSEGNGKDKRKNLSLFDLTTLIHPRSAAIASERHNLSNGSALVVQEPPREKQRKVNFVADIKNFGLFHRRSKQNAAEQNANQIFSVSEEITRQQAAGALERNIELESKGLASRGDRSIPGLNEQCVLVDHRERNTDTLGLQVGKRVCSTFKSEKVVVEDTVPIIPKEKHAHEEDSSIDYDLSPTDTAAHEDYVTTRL
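Material: HEK293 cells with stable TRPC4beta plus mu-opioid receptor expression / Probe or stimulus: DAMGO in two steps, submaximal then maximal / Compound: single concentration per test compound / Technique: kinetic Fluo4 fluorescence imaging of calcium influx / Read-out: per-well B score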
TRPC4 PAM: TRPC4 (mouse) allosteric potentiation; 0.42% of 310,000 active; B-score at 10 µM; AID 2227; Q9QUQ5; HEK293 TRPC4beta/mu-opioid, DAMGO EC20, Fluo-4 Ca2+ flux; hits give high values;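 active = B-score of calcium response area above 5 SD of library B-scores, with initial fluorescence ratio within 5 SD of library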;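 also: B-score of integrated fluorescence ratio over time as area under calcium response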
TRPC4 agonist: opens the mouse TRPC4 cation channel | B-score at 10 µM | HEK293 TRPC4beta/mu-opioid, Fluo4 calcium fluorescence; hits give high values | Q9QUQ5 | 0.49% of 310,000 active;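 active = B-score above 5 SD of library B-scores, and initial fluorescence ratio not above library mean plus 5 SD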;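 also: positive B-score marks a calcium rise read as TRPC4 activation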
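Test system: HEK293 cells stably co-expressing mouse TRPC4beta and mu-opioid receptor | Schedule: Fluo4 dye loading 45 min at room temperature, 110 s recording | Measured by: Kinetic Fluo4 calcium fluorescence, 5 s baseline at 1 Hz | Evaluation: B score of integrated ratio | Controls: Buffer (low) and maximal DAMGO (high)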
Numbers without * were called inactive; i = inactive; . = not tested or not shown; ! = a repeat was not active.

SMILES	TRPC6 activator	TRPC6 inhibitor	DNA FID counter	TRPC4 block	TRPC4 PAM	TRPC4 agonist
COc1ccc(C(CNC(=O)CCc2ccsc2)N(C)C)cc1 (stereo not drawn)	i	i	0	i	i	108*
FC(F)(F)c1ccccc1CNCCc1c[nH]c2ccccc12	i	i	9	i	i	i
CNC(C)Cc1ccccc1Sc1ccc(O)cc1 (stereo not drawn)	i	i	32	-6*	i	i
O=C(CCCc1ccccc1)NCCc1cnc[nH]1	i	i	0	i	i	143*
O=C(c1cccc(C(F)(F)F)c1)C1CCCN(Cc2ccccc2O)C1 (stereo not drawn)	i	i	9	-9*	i	i
Cc1sc2ncnc(N3CCC(C(=O)Nc4ccc(C#N)c(Cl)c4)CC3)c2c1C	i	i	.	i	i	i
CCCOP(=O)(OCCC)C(NC(=O)c1cc(OC)c(OC)c(OC)c1)c1ccccc1 (stereo not drawn)	i	i	-24	i	i	i
CCCC[N+]1(C)[C@@H]2CC(OC(=O)[C@H](CO)c3ccccc3)C[C@H]1[C@@H]1O[C@@H]12 (stereo partly drawn)	i	i	-1	i	i	i
CC(=O)c1cn(Cc2ccccc2F)c2ccccc12	i	i	-11	i	i	i
OC(c1ccccc1)(c1ccc(Cl)cc1)C1CN2CCC1CC2 (stereo not drawn)	i	i	14	i	i	i
CCCCCCC[n+]1ccc(-c2cc[n+](CCCCCCC)cc2)cc1	i	i	55*	i	i	i
O=c1[nH]c(=S)[nH]c(O)c1N=Nc1ccc(S(=O)(=O)N2CCc3ccccc32)cc1	i	i	-8	i	i	i
CC(=O)c1ccc(OCC(=O)N2CCCC(N(C)Cc3ccccc3)C2)cc1 (stereo not drawn)	i	i	-8	i	i	i
CCC(=O)C(CCN1CCOCC1)(c1ccccc1)c1ccccc1	i	i	.	i	i	62*
COc1ccc(C2NCCc3[nH]cnc32)cc1 (stereo not drawn)	i	i	0	i	i	175*
COc1cc(CN2CCCC(C(=O)c3sccc3C)C2)cc(OC)c1O (stereo not drawn)	i	i	-3	i	i	i
CCN(CC)CC(=O)Nc1ccc(Cl)cc1C(=O)c1ccccc1	i	i	10	-6*	i	i
CN1CCN(c2nc3ccccc3o2)CC1	i	i	0	i	i	i
Cc1cc(OC(=O)N(C)C)nc(SCc2c(Cl)cccc2Cl)n1	i	i	-29	i	11*	i
CC(N)Cc1c[nH]c2cc3c(cc12)OCCO3 (stereo not drawn)	i	i	-2	i	i	143*
CN1CCN(c2ccc([N+](=O)[O-])cc2Cl)CC1	i	i	5	i	27*	i
COc1ccc(-n2c(O)c(C(C)=NCCCn3ccnc3)c(=O)[nH]c2=O)cc1	i	i	-1	i	i	i
Cc1ccc(C)c(OCc2cc(C(=O)N3C[C@H]4C[C@@H](C3)c3cccc(=O)n3C4)no2)c1	i	i	-53	i	i	i
Clc1ccc(C[n+]2c(-c3ccccc3)cc(-c3ccccc3)cc2-c2ccccc2)cc1	i	-5.2*	.	i	i	i
CCC(=O)OC1(c2cccc(C)c2)CC(C)N(C)CC1C (stereo not drawn)	i	i	4	i	i	68*
SMILES	TRPC6 activator	TRPC6 inhibitor	DNA FID counter	TRPC4 block	TRPC4 PAM	TRPC4 agonist
Cc1oc(-c2ccc(F)cc2F)nc1CN1C[C@@H]2C[C@@H](C1)c1cccc(=O)n1C2	i	i	-26	i	i	i
Oc1c(Br)cc(Br)cc1CN1CCN(Cc2ccccc2)CC1	i	i	3	i	20*	i
COc1ccc(CCN)cc1O	i	i	.	i	i	43*
O=C(COc1ccccc1)NCCc1cnc[nH]1	i	i	-5	i	i	i
Cc1ccc(-n2c(C)nc3cc(Cl)ccc3c2=O)nc1	i	i	-9	i	i	i
CC1CCN(CC#CCOc2ccc(Cl)cc2)CC1	i	i	7	i	i	i
Clc1cc(I)cc(Cl)c1NC1=NCCN1	i	i	.	i	i	i
Cc1cc(-c2ccccc2)cc(-c2ccccc2)[n+]1CCc1ccccc1	i	i	.	i	i	i
CC1CN(c2ccc([N+](=O)[O-])cc2Cl)CCN1 (stereo not drawn)	i	i	5	i	66*	63*
CN(C)CC#CCC(O)(c1ccccc1)C1CCCC1 (stereo not drawn)	i	i	12	i	i	i
Clc1ccc(N2CCNCC2)nn1	i	i	1	i	22*	i
O=C(Nc1ccccc1)c1cc([N+](=O)[O-])ccc1N1CCNCC1	i	i	11	i	i	i
CN(C)CCn1cnc2ccccc21	i	i	-5	i	15*	i
O=C1C2CCCN2C(c2cccc(Cl)c2)N1c1ccccn1 (stereo not drawn)	i	i	38*	i	i	i
COc1ccc(Br)cc1CN1CCN(C(=O)Cc2ccccc2)CC1	i	i	-12	-6*	i	i
CCN(C(C)=O)c1cccc(-c2ccnc3c(C#N)cnn23)c1	.	.	-1	.	.	.
C=CCn1c(O)c(N=Nc2c(C)n(C)n(-c3ccccc3)c2=O)c(=O)[nH]c1=S	i	i	-7	i	i	45*
COc1cccc(NC2=NCCCS2)c1	i	i	-2	i	i	i
O=C(Cc1ccccc1)N1CCN(Cc2cccc(Br)c2)CC1	i	i	-26	-5*	i	i
C[C@]12CCC(=O)CC1CCC1C2CC[C@]2(C)C(OC(=O)CCC(=O)O)CCC12 (stereo partly drawn)	i	i	-38	i	i	i
CN1CCN(Cc2cc(C(C)(C)C)c(O)c(C(C)(C)C)c2)CC1	i	i	1	i	11*	i
c1ccc2oc(N3CCNCC3)nc2c1	i	i	0	i	44*	72*
COc1cccc(CCNCc2c(F)cccc2F)c1	i	i	3	i	i	i
CC1CC(OC(=O)c2ccccc2)(c2ccccc2)C(C)CN1C (stereo not drawn)	i	i	10	i	i	i

Assay outcomes (PubChem)
